Test results taken from PMC4326595 (Molecular cancer therapeutics, 2014).

Legend:
Assay in all cases: HDAC-Glo I/II luminescent assay
Assay type in all cases: biochemical
HDAC 3/NCOR1 = HDAC 3/NCOR1 (Homo sapiens, UniProt O15379)
Procedure, shortened: (§1)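 Recombinant human enzymes: HDAC1 C-terminal GST, HDAC2/8/10 C-terminal His, HDAC6 N-terminal GST, HDAC3 as NCOR1 complex; each at a level in the lower linear titration range giving similar signal. Test compound, 15-point 3-fold dilutions (DMSO), pre-incubated with enzyme 20–30 min, room temperature; HDAC-Glo I/II detection reagent added, luminescence read after 20 min. Quadruplicate wells; IC50 values determined.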

HDAC 8 = molecular target: T1, HDAC 8 (Homo sapiens, UniProt Q9BY41)
T1 sequence (Q9BY41 1-377): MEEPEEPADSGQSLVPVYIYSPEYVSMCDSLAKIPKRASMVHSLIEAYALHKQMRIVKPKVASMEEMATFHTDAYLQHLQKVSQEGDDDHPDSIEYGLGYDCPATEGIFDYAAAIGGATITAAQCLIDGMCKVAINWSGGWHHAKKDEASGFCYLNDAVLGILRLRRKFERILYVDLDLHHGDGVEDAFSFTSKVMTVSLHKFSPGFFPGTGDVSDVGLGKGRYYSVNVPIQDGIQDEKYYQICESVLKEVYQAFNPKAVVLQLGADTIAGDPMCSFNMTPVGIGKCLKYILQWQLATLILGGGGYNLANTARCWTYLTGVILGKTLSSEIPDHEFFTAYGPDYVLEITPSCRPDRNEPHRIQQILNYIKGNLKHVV
Procedure, shortened: as §1

HDAC 10 = molecular target: T2, HDAC 10 (Homo sapiens, UniProt Q969S8)
T2 sequence (Q969S8 1-669): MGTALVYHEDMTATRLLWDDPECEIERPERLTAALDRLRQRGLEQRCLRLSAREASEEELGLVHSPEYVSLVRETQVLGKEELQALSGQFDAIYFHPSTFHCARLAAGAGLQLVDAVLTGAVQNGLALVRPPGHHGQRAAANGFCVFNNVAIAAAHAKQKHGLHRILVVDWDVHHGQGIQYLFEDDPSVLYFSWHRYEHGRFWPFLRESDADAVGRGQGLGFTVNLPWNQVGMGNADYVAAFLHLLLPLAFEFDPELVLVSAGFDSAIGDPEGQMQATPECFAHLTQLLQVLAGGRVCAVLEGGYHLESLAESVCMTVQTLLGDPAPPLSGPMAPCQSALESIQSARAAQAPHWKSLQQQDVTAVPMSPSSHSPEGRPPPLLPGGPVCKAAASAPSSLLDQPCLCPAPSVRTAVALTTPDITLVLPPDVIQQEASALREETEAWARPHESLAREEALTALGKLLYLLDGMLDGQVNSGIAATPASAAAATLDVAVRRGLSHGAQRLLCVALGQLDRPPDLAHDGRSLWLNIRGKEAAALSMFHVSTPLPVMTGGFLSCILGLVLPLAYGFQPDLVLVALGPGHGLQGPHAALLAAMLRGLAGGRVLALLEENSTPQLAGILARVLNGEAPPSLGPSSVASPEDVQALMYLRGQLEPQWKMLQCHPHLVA
Procedure, shortened: as §1

HDAC 1 = HDAC 1 (Homo sapiens, UniProt Q13547)
Chain of HDAC 1 (Q13547 whole entry): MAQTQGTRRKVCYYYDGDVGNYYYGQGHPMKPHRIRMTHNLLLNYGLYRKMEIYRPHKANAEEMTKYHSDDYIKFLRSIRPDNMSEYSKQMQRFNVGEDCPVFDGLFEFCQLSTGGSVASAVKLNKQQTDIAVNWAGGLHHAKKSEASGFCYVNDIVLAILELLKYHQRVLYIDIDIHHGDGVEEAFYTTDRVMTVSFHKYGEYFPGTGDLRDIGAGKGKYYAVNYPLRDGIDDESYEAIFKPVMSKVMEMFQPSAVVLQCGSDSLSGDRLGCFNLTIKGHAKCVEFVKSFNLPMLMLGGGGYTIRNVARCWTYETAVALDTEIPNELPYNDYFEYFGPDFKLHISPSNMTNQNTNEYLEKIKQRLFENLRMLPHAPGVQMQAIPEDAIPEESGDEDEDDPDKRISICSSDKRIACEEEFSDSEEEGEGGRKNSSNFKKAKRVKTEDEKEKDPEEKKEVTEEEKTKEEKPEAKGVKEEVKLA
Procedure, shortened: as §1

HDAC 6 = molecular target: T3, HDAC 6 (Homo sapiens, UniProt Q9UBN7)
T3 sequence (Q9UBN7 1-1215): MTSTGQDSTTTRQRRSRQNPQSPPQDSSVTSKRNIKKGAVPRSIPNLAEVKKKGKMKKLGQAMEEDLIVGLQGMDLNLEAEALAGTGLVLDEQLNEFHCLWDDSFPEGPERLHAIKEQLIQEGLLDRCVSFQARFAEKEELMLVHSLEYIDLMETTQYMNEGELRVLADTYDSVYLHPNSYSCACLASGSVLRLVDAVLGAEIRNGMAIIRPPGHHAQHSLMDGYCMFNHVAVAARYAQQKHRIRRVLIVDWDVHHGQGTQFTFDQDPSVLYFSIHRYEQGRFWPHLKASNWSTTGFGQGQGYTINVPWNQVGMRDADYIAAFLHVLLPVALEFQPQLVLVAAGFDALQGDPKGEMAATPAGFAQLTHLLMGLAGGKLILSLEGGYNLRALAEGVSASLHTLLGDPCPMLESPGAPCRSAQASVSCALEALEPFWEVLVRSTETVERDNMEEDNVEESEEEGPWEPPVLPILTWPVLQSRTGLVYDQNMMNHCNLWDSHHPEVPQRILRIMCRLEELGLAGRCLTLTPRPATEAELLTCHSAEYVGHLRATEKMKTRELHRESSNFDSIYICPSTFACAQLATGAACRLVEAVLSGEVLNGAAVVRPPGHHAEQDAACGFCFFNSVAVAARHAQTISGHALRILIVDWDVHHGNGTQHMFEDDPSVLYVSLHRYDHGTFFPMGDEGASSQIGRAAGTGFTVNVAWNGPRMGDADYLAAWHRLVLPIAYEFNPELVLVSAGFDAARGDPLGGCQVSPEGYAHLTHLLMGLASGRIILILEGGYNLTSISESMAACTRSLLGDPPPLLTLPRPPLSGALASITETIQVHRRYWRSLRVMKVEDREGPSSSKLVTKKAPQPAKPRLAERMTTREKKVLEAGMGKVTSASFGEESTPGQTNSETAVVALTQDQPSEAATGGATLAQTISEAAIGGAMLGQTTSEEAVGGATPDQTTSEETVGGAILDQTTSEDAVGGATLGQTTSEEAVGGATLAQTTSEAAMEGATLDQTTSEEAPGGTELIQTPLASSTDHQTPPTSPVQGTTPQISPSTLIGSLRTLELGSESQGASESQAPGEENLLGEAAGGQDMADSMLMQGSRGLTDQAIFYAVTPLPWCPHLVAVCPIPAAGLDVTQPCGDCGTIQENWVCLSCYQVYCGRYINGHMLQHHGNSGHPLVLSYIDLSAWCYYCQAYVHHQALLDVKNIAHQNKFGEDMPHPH
Procedure, shortened: as §1

HDAC 2 = HDAC 2 (Homo sapiens, UniProt Q92769)
Chain of HDAC 2 (Q92769 whole entry): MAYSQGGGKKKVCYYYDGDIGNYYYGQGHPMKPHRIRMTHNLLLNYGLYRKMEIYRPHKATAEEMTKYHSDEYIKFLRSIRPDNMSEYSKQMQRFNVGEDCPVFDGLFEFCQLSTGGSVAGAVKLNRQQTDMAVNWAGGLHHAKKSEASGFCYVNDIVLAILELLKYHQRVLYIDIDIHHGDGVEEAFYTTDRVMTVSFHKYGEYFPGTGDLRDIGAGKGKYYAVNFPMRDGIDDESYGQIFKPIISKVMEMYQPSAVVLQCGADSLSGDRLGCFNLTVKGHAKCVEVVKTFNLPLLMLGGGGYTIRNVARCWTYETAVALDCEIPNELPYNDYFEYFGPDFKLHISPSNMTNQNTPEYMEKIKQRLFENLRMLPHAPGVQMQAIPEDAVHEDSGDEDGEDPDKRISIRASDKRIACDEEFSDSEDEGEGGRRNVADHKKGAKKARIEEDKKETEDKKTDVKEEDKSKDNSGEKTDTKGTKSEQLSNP
Procedure, shortened: as §1

Chain of HDAC 3/NCOR1 (O15379 whole entry): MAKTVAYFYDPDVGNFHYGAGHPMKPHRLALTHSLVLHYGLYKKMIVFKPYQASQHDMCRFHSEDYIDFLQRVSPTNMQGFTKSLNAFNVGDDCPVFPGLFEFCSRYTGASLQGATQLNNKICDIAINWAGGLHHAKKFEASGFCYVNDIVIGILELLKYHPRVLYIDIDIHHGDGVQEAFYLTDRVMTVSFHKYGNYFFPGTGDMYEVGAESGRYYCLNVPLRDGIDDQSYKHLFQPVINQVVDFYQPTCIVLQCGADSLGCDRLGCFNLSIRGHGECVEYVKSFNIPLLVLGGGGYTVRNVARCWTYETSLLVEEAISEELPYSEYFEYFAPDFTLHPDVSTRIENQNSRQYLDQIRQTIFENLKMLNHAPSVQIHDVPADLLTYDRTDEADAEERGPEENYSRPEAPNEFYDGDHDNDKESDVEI
Chain of HDAC 3/NCOR1 (O75376 whole entry partner): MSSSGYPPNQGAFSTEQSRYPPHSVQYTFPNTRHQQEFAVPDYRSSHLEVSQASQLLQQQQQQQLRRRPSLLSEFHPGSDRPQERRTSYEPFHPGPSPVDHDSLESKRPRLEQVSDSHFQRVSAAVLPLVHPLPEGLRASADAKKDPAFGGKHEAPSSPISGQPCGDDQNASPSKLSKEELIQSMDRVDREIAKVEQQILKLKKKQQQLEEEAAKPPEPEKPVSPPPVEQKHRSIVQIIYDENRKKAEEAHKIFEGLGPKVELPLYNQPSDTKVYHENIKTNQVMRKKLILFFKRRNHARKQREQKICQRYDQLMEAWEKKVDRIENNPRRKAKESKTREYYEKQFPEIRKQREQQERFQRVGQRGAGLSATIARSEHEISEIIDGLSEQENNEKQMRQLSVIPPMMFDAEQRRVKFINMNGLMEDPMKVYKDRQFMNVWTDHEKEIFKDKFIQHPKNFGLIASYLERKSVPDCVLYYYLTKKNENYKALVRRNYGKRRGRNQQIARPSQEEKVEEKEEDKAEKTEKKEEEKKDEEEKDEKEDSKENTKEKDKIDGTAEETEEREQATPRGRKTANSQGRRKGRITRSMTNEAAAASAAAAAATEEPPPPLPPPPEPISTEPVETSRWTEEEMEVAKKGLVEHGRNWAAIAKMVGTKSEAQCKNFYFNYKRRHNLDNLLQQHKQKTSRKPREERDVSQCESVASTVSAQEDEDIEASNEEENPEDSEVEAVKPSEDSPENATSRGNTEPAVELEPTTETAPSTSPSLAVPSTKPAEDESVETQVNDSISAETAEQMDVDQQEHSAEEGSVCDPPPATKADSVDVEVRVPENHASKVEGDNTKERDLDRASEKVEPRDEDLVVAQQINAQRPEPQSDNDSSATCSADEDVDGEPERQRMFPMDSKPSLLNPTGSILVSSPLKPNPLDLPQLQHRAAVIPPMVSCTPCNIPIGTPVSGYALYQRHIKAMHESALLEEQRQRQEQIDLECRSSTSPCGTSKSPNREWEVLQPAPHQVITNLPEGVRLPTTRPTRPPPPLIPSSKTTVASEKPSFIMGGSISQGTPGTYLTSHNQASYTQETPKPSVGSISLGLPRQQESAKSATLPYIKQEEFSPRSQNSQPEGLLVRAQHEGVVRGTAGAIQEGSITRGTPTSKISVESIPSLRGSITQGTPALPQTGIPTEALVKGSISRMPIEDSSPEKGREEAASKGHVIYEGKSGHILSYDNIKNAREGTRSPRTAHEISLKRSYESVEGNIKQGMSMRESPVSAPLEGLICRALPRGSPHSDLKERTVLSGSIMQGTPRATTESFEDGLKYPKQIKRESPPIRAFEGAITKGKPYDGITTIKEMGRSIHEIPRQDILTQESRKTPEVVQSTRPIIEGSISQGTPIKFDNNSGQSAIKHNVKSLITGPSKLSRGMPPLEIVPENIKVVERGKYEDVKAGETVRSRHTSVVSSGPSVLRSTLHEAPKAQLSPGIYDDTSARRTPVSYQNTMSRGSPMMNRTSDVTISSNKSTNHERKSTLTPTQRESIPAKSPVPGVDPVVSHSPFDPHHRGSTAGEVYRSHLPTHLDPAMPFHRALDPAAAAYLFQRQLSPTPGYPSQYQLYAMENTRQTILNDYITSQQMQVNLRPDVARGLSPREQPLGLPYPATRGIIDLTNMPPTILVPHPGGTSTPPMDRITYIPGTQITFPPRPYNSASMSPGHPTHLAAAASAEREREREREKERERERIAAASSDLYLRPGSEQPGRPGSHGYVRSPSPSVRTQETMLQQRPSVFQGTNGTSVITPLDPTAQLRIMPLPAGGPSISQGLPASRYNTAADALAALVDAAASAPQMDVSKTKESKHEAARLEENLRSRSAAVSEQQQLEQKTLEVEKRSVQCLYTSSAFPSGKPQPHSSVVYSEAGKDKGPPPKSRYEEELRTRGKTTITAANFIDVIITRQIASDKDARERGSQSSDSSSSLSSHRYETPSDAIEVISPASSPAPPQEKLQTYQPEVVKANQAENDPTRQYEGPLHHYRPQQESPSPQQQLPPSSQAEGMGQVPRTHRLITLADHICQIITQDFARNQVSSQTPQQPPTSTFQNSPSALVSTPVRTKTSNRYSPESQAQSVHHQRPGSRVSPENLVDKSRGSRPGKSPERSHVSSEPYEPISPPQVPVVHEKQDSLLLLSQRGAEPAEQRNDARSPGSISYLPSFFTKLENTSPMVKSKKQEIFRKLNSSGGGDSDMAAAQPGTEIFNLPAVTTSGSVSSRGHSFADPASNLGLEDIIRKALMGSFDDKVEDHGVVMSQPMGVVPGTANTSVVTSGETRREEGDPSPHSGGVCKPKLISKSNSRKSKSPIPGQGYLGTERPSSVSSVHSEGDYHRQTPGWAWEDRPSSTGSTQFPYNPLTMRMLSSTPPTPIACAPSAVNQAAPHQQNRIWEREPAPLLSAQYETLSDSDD

IC50 (HDAC 3/NCOR1): 1.82 nM | IC50 (HDAC 8): 60.3 nM | IC50 (HDAC 10): 11.1 nM | IC50 (HDAC 1): 2.28 nM | IC50 (HDAC 6): 35.8 nM | IC50 (HDAC 2): 3.12 nM
SMILES: COc1ccc(C=NNC(=O)CCCCCCC(=O)NO)cc1 [AB3]
